Measured values gathered from unrelated publications.
Each line is one published result; the experiments were not run side by side.
Target: Myosin light chain kinase, smooth muscle (MYLK, Homo sapiens, UniProt Q15746)

`Nc1ncc(-c2nc(N3CCOCC3)nc(N3CCOCC3)n2)c(C(F)F)n1` gave a remaining binding of 78% (binding; competition with immobilised ligand; 10 µM).
`C#Cc1n[nH]c2c(-c3cn([C@@H](C)c4ccccn4)c(=O)[nH]c3=O)cc(F)cc12` has an inhibition of 1.4% (enzyme activity; inhibitor; 0.1 µM).
For `Cn1cncc1[C@](O)(COc1ccc(C#N)cc1-c1ccc(OC(F)(F)F)cc1)c1ccc(C#N)cc1`, the remaining binding was 88% (cell-free assay; competition with immobilised ligand; 1 µM).
`O=c1[nH]c2ccccc2n1C1CCN(Cc2ccc(-c3[nH]c4cc5ncnc5cc4nc3-c3ccccc3)cc2)CC1` has a remaining signal of 104% (cell-free assay; 0.5 µM).
The inhibition of `Cn1cc(-c2cccc(N3CCc4c(sc5c4CC(C)(C)C5)C3=O)c2CO)cc(Nc2ccncn2)c1=O` is reported as -4% (enzyme activity; inhibitor; 1 µM).
With `Cc1nn(C)cc1-c1nc2c(N3CCN(Cc4ccc(Cl)cc4)CC3)c(Cl)cnc2[nH]1` the remaining binding was 89% (binding; competition with immobilised ligand; 1 µM).
`C#Cc1n[nH]c2c(-c3cn([C@@H](C)c4ccccc4)c(=O)[nH]c3=O)cc(F)cc12` gave an inhibition of -0.2% (enzyme activity; inhibitor; 0.1 µM).
`CC(C)(C)c1cc(C=C(C#N)C#N)cc(Br)c1O` has a remaining activity of 90.6% (enzyme activity; inhibitor; 0.5 µM).
`COc1ncccc1-c1cnn2ccc(N3CCN(C(=O)OC(C)C)CC3)nc12` gave a remaining binding of 85% (binding; competition with immobilised ligand; 1 µM).
